High-throughput results as filed in PubChem BioAssay.
The sample as a whole holds a higher share of hits than the screen did.
Cardio protect = modulators protecting cardiomyocytes from myocardial damage; H9c2 cardiomyocytes, H2O2 injury protection, ATPLite, 2 h; protection from H2O2 cell death, % at 20 µM; 360,000 tested, 0.63% active; AID 588492;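 active = compounds giving at least 50% protection of heart cells from peroxide-induced death in the single-dose screen, raw or plate-pattern-corrected value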;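 note: 0% = DMSO wells with peroxide and 100% = DMSO wells without peroxide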
hiPSC survival = hiPSC single-cell survival enhancement; ATPlite luminescence; 100% = ROCK inhibitor wells, 0% = DMSO; survival enhancement, % at 20 µM; 360,000 tested, 0.044% active; AID 602274; in the data active = survival enhancement above about 18%;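 note: cells exposed to compounds for 16 hours before the ATP read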
UPR XBP1 act = activators of adaptive arm of unfolded protein response (XBP1). CHO-XBP1 luciferase reporter, IRE1-XBP1 UPR activation, luminescence; percent of tunicamycin response, DMSO as zero. activation, % at 20 µM. 330,000 tested, 0.33% active. AID 463104;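 active = versus positive control, 20 µM dose yields 30% or more activation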;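 note: 100% = tunicamycin at 10 µg/mL and 0% = DMSO only wells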
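Assay system: CHO-XBP1 luciferase reporter cells; Schedule: 6 h treatment, 37 °C; Detection: glow luminescence from Steady-Glo reagent; Benchmarks: high control tunicamycin 10 µg/mL final, low control DMSO vehicle only.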
CHOP inh = blocks CHOP induction under ER stress; CHO-K1 CHOP-promoter luciferase, tunicamycin-induced, 15-18 h; inhibition, % at 10 µM; 220,000 tested, 3.8% active;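 active = compounds that reduced the stress-induced luciferase reporter signal by more than about 70% of percent inhibition, limit read from the data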;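 note: 0% = tunicamycin plus vehicle and 100% = wells without tunicamycin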
UPR CHOP act = activators of apoptotic arm of unfolded protein response (CHOP); CHO-CHOP luciferase reporter, UPR activation, luminescence; percent of tunicamycin response over DMSO baseline; activation, % at 10 µM; 330,000 tested, 0.34% active;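 active = at 10 µM dose, activation of 40% or more, normalized to positive control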;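 note: 100% = tunicamycin at 10 µg/mL and 0% = DMSO alone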
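System: CHO-CHOP luciferase reporter cell line | Buffer or medium: F12 medium containing 10% fetal bovine serum | Doses: One dose, 10 µM in 0.5% DMSO | Times: 6 h compound exposure at 37 °C after overnight seeding | Signal: Luciferase luminescence | Read-out: % activation vs tunicamycin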
CHOP confirm = confirmation of CHOP induction inhibitors; inhibition, % at 10 µM; CHO-CHOP promoter luciferase reporter, tunicamycin-induced, luminescence; shares compounds with CHOP inh; 2,100 tested, 45% active;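 active = mean of three repeat readings of reporter signal inhibition above a set limit, cut at about 70% in these data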;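 note: 0% = tunicamycin plus vehicle and 100% = wells lacking tunicamycin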
Starred values were filed as active, the others as inactive.

Screening CCCCc1ccc(NC(=S)NCc2cccc(OC)c2)cc1 returned Cardio protect -7, hiPSC survival -4, UPR XBP1 act 1, CHOP inh 102*, UPR CHOP act -1 and CHOP confirm 19.
Screening O=[N+]([O-])c1c(Nc2ccc(O)cc2)cc(Cl)c2nonc12 returned Cardio protect -21, hiPSC survival 1, UPR XBP1 act -12 and UPR CHOP act -11.
For NS(=O)(=O)c1ccc(N/N=C/c2ccccc2C(=O)O)c([N+](=O)[O-])c1 the results were Cardio protect 5, hiPSC survival 0, UPR XBP1 act 1, CHOP inh 0 and UPR CHOP act 0.
Screening Cc1cccc(NCC(=O)N/N=C\c2cccc(Oc3ccccc3)c2)c1 returned Cardio protect -20, hiPSC survival 1, UPR XBP1 act 0, CHOP inh 104*, UPR CHOP act -1 and CHOP confirm 81*.
`Cc1ccc(-n2ncc3c(=O)n(CC(=O)N(C(C)C)C(C)C)cnc32)cc1` gave Cardio protect -3, hiPSC survival -1, UPR XBP1 act -3 and UPR CHOP act -2.
Screening O=C(Cn1c(COc2ccccc2)nc2ccccc21)Nc1cc(Cl)cc(Cl)c1 returned Cardio protect -2, hiPSC survival -2, UPR XBP1 act 18, CHOP inh 109*, UPR CHOP act 6 and CHOP confirm 32.
`CC1(c2ccccc2)CC(C)(C)n2c(O)c(C3=NC(=S)NC3=O)c3cccc1c32` (stereo not given) gave Cardio protect 7, hiPSC survival 0, UPR XBP1 act 19, CHOP inh 104*, UPR CHOP act 2 and CHOP confirm 109*.
`O=C(NCc1ccncc1)[C@@H]1CCCN1C(=O)[C@H]1CCCN1` gave hiPSC survival 0.
O=C(Nc1ccc(OC(F)F)c(Cl)c1)Nc1ccc2c(c1)OCO2 was read as Cardio protect -8, hiPSC survival -2, UPR XBP1 act 5, CHOP inh 106*, UPR CHOP act 3 and CHOP confirm 67.
For Cc1nn(CC(=O)NCCN2CCOCC2)c(=O)c2cc3sccc3n12 the results were Cardio protect 1, hiPSC survival 0, UPR XBP1 act -4 and UPR CHOP act -1.
Screening COc1ccccc1-c1ccc([C@@H]2C[C@H]3[C@H](CON3C)CN2C(=O)c2ccc(-c3ccccc3)cc2)cc1 returned Cardio protect -3 and hiPSC survival 0.
For Cc1ccc(NC(=O)O/N=C/c2c(C)nn(C(C)(C)C)c2C)cc1Cl the results were Cardio protect -12, hiPSC survival -1, UPR XBP1 act -11, CHOP inh 99*, UPR CHOP act -10 and CHOP confirm 120*.
For CCc1cc2c(=O)[nH]c(N3CCCC3)nc2s1 the results were Cardio protect 8, hiPSC survival -1, UPR XBP1 act 3, CHOP inh -7 and UPR CHOP act 8.
`O=C1c2cccc3c([N+](=O)[O-])ccc(c23)C(=O)N1c1ccc(Cl)cn1` gave Cardio protect -18, hiPSC survival 1, UPR XBP1 act -6, CHOP inh 109*, UPR CHOP act 16 and CHOP confirm 51.
Cc1ccc(S(=O)(=O)N/N=C\c2cn(-c3ccccc3)nc2-c2ccccc2)cc1 was read as Cardio protect -12, hiPSC survival -3, UPR XBP1 act -3, CHOP inh 97*, UPR CHOP act 4 and CHOP confirm 5.
For CN(C)CCNC=C(C(=O)Nc1ccc(Cl)cc1Cl)C(=O)Nc1ccc(Cl)cc1Cl the results were Cardio protect -34, hiPSC survival -1, UPR XBP1 act 29, CHOP inh 99*, UPR CHOP act 6 and CHOP confirm 26.
O=C(CSc1nc2ccccc2[nH]1)N1CCCCC1 was read as Cardio protect -5, hiPSC survival -2, UPR XBP1 act 0, CHOP inh -28 and UPR CHOP act 5.
Screening COc1ccc2nc3sc(C(=O)NCc4cccs4)c(N)c3cc2c1 returned UPR XBP1 act -2, CHOP inh 102*, UPR CHOP act 0 and CHOP confirm 9.
`CC(=O)Oc1ccc(N2C(=O)C3C(C2=O)C2(C)C=CC3(C)O2)cc1` (stereo not given) gave UPR XBP1 act 0 and UPR CHOP act 5.
For CC(C)CC1C(=O)N(Cc2cn(CC3CCCCC3)nn2)CCS(=O)(=O)N1Cc1ccc(-c2cccc(CO)c2)cc1 (stereo not given) the results were Cardio protect -2 and hiPSC survival 0.
Screening C#Cc1cccc(Nc2nc(NCc3ccccc3OC)nc3ccsc23)c1 returned Cardio protect -26 and hiPSC survival -1.
Screening O=C(O)CSCC(=O)Nc1ccc(C2CCCCC2)cc1 returned Cardio protect -2, hiPSC survival -3, UPR XBP1 act -5, CHOP inh 99*, UPR CHOP act -8 and CHOP confirm 108*.
For NC(=O)c1ccc(C(F)(F)F)n(Cc2c(Cl)cccc2Cl)c1=O the results were Cardio protect -7, hiPSC survival -1, UPR XBP1 act 0, CHOP inh 102*, UPR CHOP act -1 and CHOP confirm 112*.
Screening COc1ccc(Cn2cc(CN3CC(N4CCN(C)CC4)CS3(=O)=O)nn2)cc1 (stereo not given) returned hiPSC survival 1.
Screening CCc1ccc2c(c1)C1(NN=C(c3cccc4ccccc34)S1)C(=O)N2 (stereo not given) returned Cardio protect 45, hiPSC survival -2, UPR XBP1 act 7, CHOP inh 104*, UPR CHOP act 95* and CHOP confirm 63.
Clc1ccc(-c2nnnn2-c2ccc(Cl)cc2)cc1 was read as Cardio protect -6, hiPSC survival 0, UPR XBP1 act -2, CHOP inh 4 and UPR CHOP act 1.
For CCOc1ccc(NC(=O)/C=C/c2ccccc2)c([N+](=O)[O-])c1 the results were Cardio protect -4, hiPSC survival 1, UPR XBP1 act 2, CHOP inh 4 and UPR CHOP act 4.
Screening Oc1cccc(C2c3[nH]c4ccccc4c3CCN2Cc2ccc3c(c2)CCO3)c1 (stereo not given) returned Cardio protect 3, hiPSC survival 0, UPR XBP1 act 7, CHOP inh 106*, UPR CHOP act 0 and CHOP confirm 10.
`CCNC(=O)C1(C)CCN(C(=O)c2ccc(C#N)cc2)C1` (stereo not given) gave Cardio protect 0 and hiPSC survival 10.
